Assay results published in ChEMBL document CHEMBL1122658, “Amnesia-reversal activity of a series of N-[(disubstituted-amino)alkyl] -2-oxo-1-pyrrolidineacetamides, including pramiracetam” (1984).

Legend:
Format in all cases: functional
Details in all cases: route intraperitoneal
Mus musculus [1] = assay: Ability to reverse electroconvulsive shock (ECS) induced amnesia in mice, after administering intraperitoneally, at a dose of 5 mg/kg
Method in brief: (§1)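 Male CF-1 mice (20-25 g), five groups of 20, trained in one trial on step-through inhibitory avoidance (darkened chamber). ECS given 2 h after training. Test drug or vehicle placebo injected ip 2 h after ECS, 1 h before retention test. Entry into box within 60 s scored as amnesia. % reversal = (drug − base-line ECS+placebo)/(ceiling no-ECS+placebo − base-line) ×100.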

Mus musculus [2] = assay: Ability to reverse electroconvulsive shock (ECS) induced amnesia in mice, after administering intraperitoneally, at a dose of 0.31 mg/kg; method in brief: as §1
Mus musculus [3] = assay: Ability to reverse electroconvulsive shock (ECS) induced amnesia in mice, after administering intraperitoneally, at a dose of 0.63 mg/kg; method in brief: as §1
Mus musculus [4] = assay: Ability to reverse electroconvulsive shock induced amnesia in mice, after administering intraperitoneally at a dose of 1.25 mg/kg; method in brief: as §1
Mus musculus [5] = assay: Ability to reverse electroconvulsive shock induced amnesia in mice, after administering intraperitoneally at a dose of 2.5 mg/kg; method in brief: as §1
Mus musculus [6] = assay: Ability to reverse electroconvulsive shock induced amnesia in mice, after administering intraperitoneally at a dose of 5 mg/kg; method in brief: as §1
Mus musculus [7] = assay: Ability to reverse electroconvulsive shock (ECS) induced amnesia in mice, after administering intraperitoneally, at a dose of 80.0 mg/kg; method in brief: as §1
Mus musculus [8] = assay: Ability to reverse electroconvulsive shock induced amnesia in mice, after administering intraperitoneally at a dose of 20.0 mg/kg; method in brief: as §1
Mus musculus [9] = assay: Ability to reverse electroconvulsive shock (ECS) induced amnesia in mice, after administering intraperitoneally, at a dose of 80 mg/kg; method in brief: as §1
Mus musculus [10] = assay: Ability to reverse electroconvulsive shock induced amnesia in mice, after administering intraperitoneally at a dose of 20 mg/kg; method in brief: as §1
Mus musculus [11] = assay: Ability to reverse electroconvulsive shock (ECS) induced amnesia in mice, after administering intraperitoneally, at a dose of 10.0 mg/kg; method in brief: as §1
Mus musculus [12] = assay: Ability to reverse electroconvulsive shock (ECS) induced amnesia in mice, after administering intraperitoneally, at a dose of 160 mg/kg; method in brief: as §1
Mus musculus [13] = assay: Compound was evaluated for the ability to reverse electroconvulsive shock (ECS) induced amnesia in mice, after administering intraperitoneally, at a dose of 40 mg/kg; method in brief: as §1

Row | Structure (SMILES) | Amnesia reversal (Mus musculus [1]) [%] | Amnesia reversal (Mus musculus [3]) [%] | Amnesia reversal (Mus musculus [4]) [%] | Amnesia reversal (Mus musculus [5]) [%] | Amnesia reversal (Mus musculus [6]) [%] | Amnesia reversal (Mus musculus [7]) [%] | Amnesia reversal (Mus musculus [8]) [%] | Amnesia reversal (Mus musculus [9]) [%] | Amnesia reversal (Mus musculus [10]) [%] | also measured
1 | CN(C)CCNC(=O)CN1CCCC1=O.Cl | 50 | – | – | – | – | – | – | – | – | –
2 | CN(C)CCCN1c2ccccc2Sc2ccc(Cl)cc21 [CHLORPROMAZINE] | – | 20 | 10 | 0 | 0 | – | – | – | – | Amnesia reversal (Mus musculus [2]): 15%
3 | C[C@H]1CCC[C@H](C)N1CCNC(=O)CN1CCCC1=O | 48 | – | 45 | 82 | – | 17 | 25 | – | – | –
4 | CC(CNC(=O)CN1C(=O)CCC1C)N1CCCCC1 (centres undefined) | 18 | – | – | – | – | – | – | 45 | 36 | –
5 | CC(C)N(CCCNC(=O)CN1CC(c2ccccc2)CC1=O)C(C)C (centres undefined) | – | 9 | 0 | 45 | 82 | 27 | 55 | – | – | –
6 | C1CCc2nnnn2CC1.O=C(O)c1cccnc1 | – | – | – | – | 0 | – | – | 9 | 0 | –
7 | CC1CCCC(C)N1CCNC(=O)CCN1CCCC1=O (centres undefined) | – | – | – | – | 33 | 17 | 42 | – | – | –
8 | N[C@@H]1C[C@H]1c1ccccc1.N[C@H]1C[C@@H]1c1ccccc1 [TRANYLCYPROMINE] | – | – | 10 | 5 | 15 | – | – | – | – | Amnesia reversal (Mus musculus [11]): 10%
9 | CCN(CC)CCNC(=O)CN1CC(c2ccccc2)CC1=O (centres undefined) | – | 0 | 0 | 27 | 42 | 8 | 0 | – | – | –
10 | CC(CNC(=O)CN1CCCC1=O)N1CCCCC1 (centres undefined) | 0 | – | – | – | – | – | – | 0 | 0 | –
11 | CN(C)CCCNC(=O)CN1CCCC1=O | – | – | – | – | 31 | 46 | 46 | – | – | –
12 | CC1CCCC(C)N1CCCNC(=O)CN1CCCC1=O (centres undefined) | – | – | 25 | 33 | 50 | 100 | 55 | – | – | Amnesia reversal (Mus musculus [12]): 60%
13 | CC1CCCC(C)N1CCNC(=O)CN1CC(c2ccccc2)CC1=O (centres undefined) | 67 | 0 | 10 | 40 | – | – | – | 33 | 44 | –
14 | CC1CC(C)N(CCCNC(=O)CN2CCCC2=O)C(C)(C)C1 (centres undefined) | 9 | – | – | – | – | – | – | 45 | 18 | –
15 | C[C@@H]1CCC[C@H](C)N1CCNC(=O)CN1CCCC1=O | – | 10 | 20 | 50 | 70 | 10 | 70 | – | – | –
16 | CC(C(=O)NCCN1C(C)CCCC1C)N1CCCC1=O (centres undefined) | 17 | – | – | – | – | – | – | 61 | 42 | –
17 | CC1CCCC(C)N1CCNC(=O)CN1CCCCC1=O (centres undefined) | – | – | – | – | 20 | 60 | 10 | – | – | –
18 | CC(C)N(CCNC(=O)CN1CCCC1=O)C(C)C [PRAMIRACETAM] | – | 0 | 30 | 60 | 96 | 18 | 82 | – | – | –
19 | O=C(CN1CCCC1=O)NCCN1CCCCC1 | – | 18 | 64 | 45 | 45 | 0 | 0 | – | – | –
20 | CCC1CCC(=O)N1CC(=O)NCCN1C(C)CCCC1C (centres undefined) | 27 | – | – | – | – | – | – | 27 | 40 | –
21 | C[C@H](N)Cc1ccccc1 [DEXTROAMPHETAMINE] | – | 15 | 40 | – | – | – | – | – | – | Amnesia reversal (Mus musculus [2]): 10%
22 | C=C(C)[C@@H]1[C@H]2OC(=O)[C@@H]1[C@]1(O)C[C@H]3OC34C(=O)O[C@H]2[C@@]41C.CC(C)(O)[C@@H]1[C@H]2OC(=O)[C@@H]1[C@]1(O)C[C@H]3OC34C(=O)O[C@H]2[C@@]41C (some centres undefined) [PICROTOXIN] | – | 5 | 5 | 5 | 5 | – | – | – | – | Amnesia reversal (Mus musculus [2]): 5%

Row | Structure (SMILES) | Amnesia reversal (Mus musculus [1]) [%] | Amnesia reversal (Mus musculus [3]) [%] | Amnesia reversal (Mus musculus [4]) [%] | Amnesia reversal (Mus musculus [5]) [%] | Amnesia reversal (Mus musculus [6]) [%] | Amnesia reversal (Mus musculus [7]) [%] | Amnesia reversal (Mus musculus [8]) [%] | Amnesia reversal (Mus musculus [9]) [%] | Amnesia reversal (Mus musculus [10]) [%] | also measured
23 | CC1CCC(=O)N1CC(=O)NCCCN1C(C)CCCC1C (centres undefined) | 0 | – | – | – | – | – | – | 10 | 30 | –
24 | CN1CCC[C@H]1c1cccnc1 [NICOTINE] | – | 5 | 0 | 5 | 0 | – | – | – | – | Amnesia reversal (Mus musculus [2]): 20%
25 | CC(C)N(CCCCNC(=O)CN1CCCC1=O)C(C)C | – | 0 | 8 | 8 | 31 | 15 | 31 | – | – | –
26 | CC1CCCC(C)N1CCCNC(=O)CN1C(=O)CCC1(C)C (centres undefined) | 25 | – | – | – | – | 50 | – | – | 58 | Amnesia reversal (Mus musculus [12]): 33%
27 | CCN(CC)CCNC(=O)CN1CCCC1=O | 15 | – | – | – | – | – | – | 31 | 46 | –
28 | COC(=O)C(c1ccccc1)C1CCCCN1 (centres undefined) [METHYLPHENIDATE] | – | – | 15 | 10 | 15 | – | 15 | – | – | Amnesia reversal (Mus musculus [11]): 10%
29 | CC1CCCC(C)N1CCCNC(=O)CN1CC(c2ccccc2)CC1=O (centres undefined) | 0 | – | – | – | – | – | – | 50 | 0 | –
30 | CC(C)N(CCCNC(=O)CN1CCCC1=O)C(C)C | – | 0 | 9 | 0 | 30 | 30 | 20 | – | – | –
31 | NC(=O)CN1CC(c2ccccc2)CC1=O (centres undefined) | – | 0 | 0 | 0 | 15 | 0 | 0 | – | – | –
32 | CCC1CCCC(CC)N1CCCNC(=O)CN1CCCC1=O (centres undefined) | 42 | – | 0 | 0 | – | 17 | 42 | – | – | –
33 | Cn1c(=O)c2c(ncn2C)n(C)c1=O [CAFFEINE] | 0 | 5 | 0 | 10 | – | – | – | – | – | Amnesia reversal (Mus musculus [2]): 10%
34 | COC(=O)[C@H]1[C@@H](OC(=O)c2ccccc2)C[C@@H]2CC[C@H]1N2C [COCAINE] | – | 10 | 10 | 15 | 10 | – | – | – | – | Amnesia reversal (Mus musculus [2]): 15%
35 | CC(C)N(C)CCNC(=O)CN1CCCC1=O | 21 | – | – | – | – | – | – | 0 | 0 | –
36 | NC(=O)CN1CCC(c2ccccc2)C1=O (centres undefined) | – | – | – | – | 8 | 33 | 17 | – | – | –
37 | CCC1CCC(=O)N1CC(=O)NCCN(C(C)C)C(C)C (centres undefined) | – | 20 | 20 | 58 | 58 | – | 17 | – | – | Amnesia reversal (Mus musculus [11]): 60%
38 | CC1CCC(=O)N1CC(=O)NCCN(C(C)C)C(C)C (centres undefined) | 0 | – | – | – | – | – | – | 56 | 0 | –
39 | CC1CCC(=O)N1CC(=O)NCCCN(C(C)C)C(C)C (centres undefined) | 40 | – | – | – | – | – | – | 30 | 0 | Amnesia reversal (Mus musculus [12]): 20%
40 | CC(C(=O)NCCCN1C(C)CCCC1C)N1CCCC1=O (centres undefined) | – | – | – | – | 8 | – | 50 | 23 | – | Amnesia reversal (Mus musculus [12]): 30%
41 | CC1CCC(=O)N1CC(=O)NCCN1C(C)CCCC1C (centres undefined) | 55 | 33 | 58 | 67 | – | – | – | 0 | 36 | –
42 | [Cl-].[Li+] [CHLOROLITHIUM] | – | 15 | 10 | 15 | 15 | – | 25 | 20 | – | Amnesia reversal (Mus musculus [11]): 30%; Amnesia reversal (Mus musculus [13]): 30%
43 | CC1CCCC(C)N1CCNC(=O)CN1C(=O)CCC1(C)C (centres undefined) | – | – | – | – | – | – | – | 44 | 22 | Amnesia reversal (Mus musculus [12]): 80%
44 | CC(C)CN(CCNC(=O)CN1CCCC1=O)CC(C)C | – | – | 25 | 33 | 54 | 15 | 25 | – | – | Amnesia reversal (Mus musculus [11]): 25%
